# Assay results from ChEMBL document CHEMBL1255284, “Aspergillus section Fumigati: antifungal susceptibility patterns and sequence-based identification” (2008).
# How the values were obtained:
# Aspergillus viridinutans [1] = assay: Antimicrobial activity against Aspergillus viridinutans isolate CNM-CM-3147 obtained from oropharyngeal exudate of patient after 48 hrs by broth microdilution method; assay type: functional; conditions: isolate CNM-CM-3147, 48 h
# Method in brief: (§1)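 CLSI M38-A broth microdilution with modifications: RPMI 1640 with L-glutamine, 2% glucose, buffered to pH 7 with 0.165 M MOPS. Inoculum of 1 × 10^5 to 5 × 10^5 CFU/ml from 3- to 5-day-old cultures. Incubated 35°C, 48 h, humid. Visual reading with a mirror. MIC is complete growth inhibition; echinocandin MEC is hyphal morphological alteration. Azoles 8 to 0.015 μg/ml; others 16 to 0.03 μg/ml.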
# [2] = system: Aspergillus fumigatiaffinis; assay: Antimicrobial activity against Aspergillus fumigatiaffinis isolate CNM-CM-2280 obtained from sputum of patient after 48 hrs by broth microdilution method; conditions: isolate CNM-CM-2280, 48 h
# Aspergillus lentulus [3] = assay: Antimicrobial activity against Aspergillus lentulus isolate CNM-CM-3134 obtained from sputum of patient after 48 hrs by broth microdilution method; assay type: functional; conditions: isolate CNM-CM-3134, 48 h; method in brief: as §1
# Aspergillus lentulus [4] = assay: Antimicrobial activity against Aspergillus lentulus isolate CNM-CM-1290 obtained from sputum of patient after 48 hrs by broth microdilution method; assay type: functional; conditions: isolate CNM-CM-1290, 48 h; method in brief: as §1
# Aspergillus lentulus [5] = assay: Antimicrobial activity against Aspergillus lentulus isolate CNM-CM-4415 obtained from sputum of patient after 48 hrs by broth microdilution method; assay type: functional; conditions: isolate CNM-CM-4415, 48 h; method in brief: as §1
# Aspergillus lentulus [6] = assay: Antimicrobial activity against Aspergillus lentulus isolate CNM-CM-4420 obtained from nail of patient after 48 hrs by broth microdilution method; assay type: functional; conditions: isolate CNM-CM-4420, 48 h; method in brief: as §1
# Neosartorya hiratsukae [7] = assay: Antimicrobial activity against Neosartorya hiratsukae isolate CNM-CM-3305 obtained from skin of patient after 48 hrs by broth microdilution method; assay type: functional; conditions: Aspergillus hiratsukae, isolate CNM-CM-3305, 48 h; method in brief: as §1
# Aspergillus lentulus [8] = assay: Antimicrobial activity against Aspergillus lentulus isolate CNM-CM-3537 obtained from sputum of patient after 48 hrs by broth microdilution method; assay type: functional; conditions: isolate CNM-CM-3537, 48 h; method in brief: as §1
# Aspergillus lentulus [9] = assay: Antimicrobial activity against Aspergillus lentulus isolate CNM-CM-4428 obtained from skin of patient after 48 hrs by broth microdilution method; assay type: functional; conditions: isolate CNM-CM-4428, 48 h; method in brief: as §1
# Aspergillus lentulus [10] = assay: Antimicrobial activity against Aspergillus lentulus isolate CNM-CM-3538 obtained from sputum of patient after 48 hrs by broth microdilution method; assay type: functional; conditions: isolate CNM-CM-3538, 48 h; method in brief: as §1
# Aspergillus lentulus [11] = assay: Antimicrobial activity against Aspergillus lentulus isolate CNM-CM-4330 obtained from sputum of patient after 48 hrs by broth microdilution method; assay type: functional; conditions: isolate CNM-CM-4330, 48 h; method in brief: as §1
# Aspergillus lentulus [12] = assay: Antimicrobial activity against Aspergillus lentulus isolate CNM-CM-4370 obtained from sputum of patient after 48 hrs by broth microdilution method; assay type: functional; conditions: isolate CNM-CM-4370, 48 h; method in brief: as §1
# [13] = system: Neosartorya pseudofischeri; assay: Antimicrobial activity against Neosartorya pseudofischeri isolate CNM-CM-3914 obtained from nail of patient after 48 hrs by broth microdilution method; assay type: functional; conditions: Aspergillus thermomutatus, isolate CNM-CM-3914, 48 h
# Method in brief: (§2)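 CLSI M38-A broth microdilution with modifications: RPMI 1640 with L-glutamine, MOPS-buffered to pH 7, plus 2% glucose. Inoculum 1 × 10^5 to 5 × 10^5 CFU/ml from 3–5-day cultures. Incubated at 35°C for 48 h, humid. Read visually with a mirror. MIC = complete growth inhibition; echinocandin MEC = altered hyphal morphology. QC strain A. fumigatus ATCC 2004305.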
# Aspergillus fumigatus = assay: Antimicrobial activity against Aspergillus fumigatus ATCC 2004305 after 48 hrs by broth microdilution method; assay type: functional; conditions: ATCC 2004305, 48 h
# [14] = system: Aspergillus fumigatiaffinis; assay: Antimicrobial activity against Aspergillus fumigatiaffinis isolate CNM-CM-3227 obtained from bronchoalveolar lavage fluid of patient after 48 hrs by broth microdilution method; conditions: isolate CNM-CM-3227, Lung
# Aspergillus lentulus [15] = assay: Antimicrobial activity against Aspergillus lentulus isolate CNM-CM-4387 obtained from sputum of patient after 48 hrs by broth microdilution method; assay type: functional; conditions: isolate CNM-CM-4387, 48 h; method in brief: as §1
# Neosartorya hiratsukae [16] = assay: Antimicrobial activity against Neosartorya hiratsukae isolate CNM-CM-3764 obtained from oropharyngeal exudate of patient after 48 hrs by broth microdilution method; assay type: functional; conditions: Aspergillus hiratsukae, isolate CNM-CM-3764, 48 h; method in brief: as §1
# [17] = system: Neosartorya pseudofischeri; assay: Antimicrobial activity against Neosartorya pseudofischeri isolate CNM-CM-4060 obtained from sputum of patient after 48 hrs by broth microdilution method; assay type: functional; conditions: Aspergillus thermomutatus; method in brief: as §2
# [18] = system: Aspergillus fumisynnematus; assay: Antimicrobial activity against Aspergillus fumisynnematus isolate CNM-CM-4063 obtained from bronchoalveolar aspirate of patient after 48 hrs by broth microdilution method; assay type: functional; conditions: isolate CNM-CM-4063, Lung; method in brief: as §1
# Neosartorya hiratsukae [19] = assay: Antimicrobial activity against Neosartorya hiratsukae isolate CNM-CM-3303 obtained from skin of patient after 48 hrs by broth microdilution method; assay type: functional; conditions: Aspergillus hiratsukae, isolate CNM-CM-3303, 48 h; method in brief: as §1
# Aspergillus lentulus [20] = assay: Antimicrobial activity against Aspergillus lentulus isolate CNM-CM-3599 obtained from sputum of patient after 48 hrs by broth microdilution method; assay type: functional; conditions: isolate CNM-CM-3599, 48 h; method in brief: as §1
# Aspergillus viridinutans [21] = assay: Antimicrobial activity against Aspergillus viridinutans isolate CNM-CM-4518 obtained from nail of patient after 48 hrs by broth microdilution method; assay type: functional; conditions: isolate CNM-CM-4518, 48 h; method in brief: as §1
# Neosartorya hiratsukae [22] = assay: Antimicrobial activity against Neosartorya hiratsukae isolate CNM-CM-4328 obtained from cornea of patient after 48 hrs by broth microdilution method; assay type: functional; conditions: Aspergillus hiratsukae, isolate CNM-CM-4328, Cornea; method in brief: as §1
# Aspergillus lentulus [23] = assay: Antimicrobial activity against Aspergillus lentulus isolate CNM-CM-4426 obtained from sputum of patient after 48 hrs by broth microdilution method; assay type: functional; conditions: isolate CNM-CM-4426, 48 h; method in brief: as §1
# Aspergillus lentulus [24] = assay: Antimicrobial activity against Aspergillus lentulus isolate CNM-CM-3583 obtained from sputum of patient after 48 hrs by broth microdilution method; assay type: functional; conditions: isolate CNM-CM-3583, 48 h; method in brief: as §1
# Neosartorya hiratsukae [25] = assay: Antimicrobial activity against Neosartorya hiratsukae isolate CNM-CM-3740 obtained from oropharyngeal exudate of patient after 48 hrs by broth microdilution method; assay type: functional; conditions: Aspergillus hiratsukae, isolate CNM-CM-3740, 48 h; method in brief: as §1
# [26] = system: Neosartorya pseudofischeri; assay: Antimicrobial activity against Neosartorya pseudofischeri isolate CNM-CM-2270 obtained from sputum of patient after 48 hrs by broth microdilution method; assay type: functional; conditions: Aspergillus thermomutatus, isolate CNM-CM-2270, 48 h; method in brief: as §2
# Aspergillus lentulus [27] = assay: Antimicrobial activity against Aspergillus lentulus isolate CNM-CM-3364 obtained from bronchoalveolar lavage fluid of patient after 48 hrs by broth microdilution method; assay type: functional; conditions: isolate CNM-CM-3364, Lung; method in brief: as §1
# [28] = system: Neosartorya pseudofischeri; assay: Antimicrobial activity against Neosartorya pseudofischeri isolate CNM-CM-3769 obtained from sputum of patient after 48 hrs by broth microdilution method; assay type: functional; conditions: Aspergillus thermomutatus; method in brief: as §2
smiles,measurement,setting,value
C[C@@H]1[C@H](O)[C@@H](C)/C=C/C=C/C=C/C=C/C=C/C=C/C=C/[C@H](O[C@@H]2O[C@H](C)[C@@H](O)[C@H](N)[C@@H]2O)C[C@@H]2O[C@](O)(C[C@@H](O)C[C@@H](O)[C@H](O)CC[C@@H](O)C[C@@H](O)CC(=O)O[C@H]1C)C[C@H](O)[C@H]2C(=O)O [AMPHOTERICIN B],MIC,Aspergillus viridinutans [1],0.58 µg/mL
same,MIC,[2],16 µg/mL
same,MIC,Aspergillus lentulus [3],10 µg/mL
same,MIC,Aspergillus lentulus [4],4.5 µg/mL
same,MIC,Aspergillus lentulus [5],6 µg/mL
same,MIC,Aspergillus lentulus [6],10.7 µg/mL
same,MIC,Neosartorya hiratsukae [7],0.31 µg/mL
same,MIC,Aspergillus lentulus [8],7 µg/mL
same,MIC,Aspergillus lentulus [9],12 µg/mL
same,MIC,Aspergillus lentulus [10],7.25 µg/mL
same,MIC,Aspergillus lentulus [11],8 µg/mL
same,MIC,Aspergillus lentulus [12],7.33 µg/mL
same,MIC,[13],0.25 µg/mL
same,MIC,Aspergillus fumigatus,0.25 µg/mL
same,MIC,[14],8 µg/mL
same,MIC,Aspergillus lentulus [15],6 µg/mL
same,MIC,Neosartorya hiratsukae [16],1 µg/mL
same,MIC,[17],0.25 µg/mL
same,MIC,[18],1 µg/mL
same,MIC,Neosartorya hiratsukae [19],0.5 µg/mL
same,MIC,Aspergillus lentulus [20],2.66 µg/mL
same,MIC,Aspergillus viridinutans [21],0.37 µg/mL
same,MIC,Neosartorya hiratsukae [22],0.75 µg/mL
same,MIC,Aspergillus lentulus [23],12 µg/mL
same,MIC,Aspergillus lentulus [24],8 µg/mL
same,MIC,Neosartorya hiratsukae [25],0.66 µg/mL
same,MIC,[26],0.17 µg/mL
same,MIC,Aspergillus lentulus [27],8.4 µg/mL
same,MIC,[28],1 µg/mL
CC[C@H](C)C[C@H](C)CCCCCCCCC(=O)N[C@H]1C[C@@H](O)[C@@H](NCCN)NC(=O)[C@@H]2[C@@H](O)CCN2C(=O)[C@H]([C@H](O)CCN)NC(=O)[C@H]([C@H](O)[C@@H](O)c2ccc(O)cc2)NC(=O)[C@@H]2C[C@@H](O)CN2C(=O)[C@H]([C@@H](C)O)NC1=O [CASPOFUNGIN],minimal effective concentration,Aspergillus viridinutans [1]; read-out: MEC,0.67 µg/mL
same,minimal effective concentration,[2]; read-out: MEC,1.3 µg/mL
same,minimal effective concentration,Aspergillus lentulus [3]; read-out: MEC,0.38 µg/mL
same,minimal effective concentration,Aspergillus lentulus [4]; read-out: MEC,0.28 µg/mL
same,minimal effective concentration,Aspergillus lentulus [5]; read-out: MEC,0.25 µg/mL
same,minimal effective concentration,Aspergillus lentulus [6]; read-out: MEC,0.33 µg/mL
same,minimal effective concentration,Neosartorya hiratsukae [7]; read-out: MEC,0.03 µg/mL
same,minimal effective concentration,Aspergillus lentulus [8]; read-out: MEC,0.42 µg/mL
same,minimal effective concentration,Aspergillus lentulus [9]; read-out: MEC,0.29 µg/mL
same,minimal effective concentration,Aspergillus lentulus [10]; read-out: MEC,0.11 µg/mL
same,minimal effective concentration,Aspergillus lentulus [11]; read-out: MEC,1.2 µg/mL
same,minimal effective concentration,Aspergillus lentulus [12]; read-out: MEC,0.91 µg/mL
same,minimal effective concentration,[13]; read-out: MEC,1 µg/mL
same,minimal effective concentration,Aspergillus fumigatus; read-out: MEC,0.12 µg/mL
same,minimal effective concentration,[14]; read-out: MEC,0.16 µg/mL
same,minimal effective concentration,Aspergillus lentulus [15]; read-out: MEC,0.25 µg/mL
same,minimal effective concentration,Neosartorya hiratsukae [16]; read-out: MEC,0.26 µg/mL
same,minimal effective concentration,[17]; read-out: MEC,0.62 µg/mL
same,minimal effective concentration,[18]; read-out: MEC,0.5 µg/mL
same,minimal effective concentration,Neosartorya hiratsukae [19]; read-out: MEC,0.34 µg/mL
same,minimal effective concentration,Aspergillus lentulus [20]; read-out: MEC,0.26 µg/mL
same,minimal effective concentration,Aspergillus viridinutans [21]; read-out: MEC,1 µg/mL
same,minimal effective concentration,Neosartorya hiratsukae [22]; read-out: MEC,0.03 µg/mL
same,minimal effective concentration,Aspergillus lentulus [23]; read-out: MEC,0.22 µg/mL
same,minimal effective concentration,Aspergillus lentulus [24]; read-out: MEC,1 µg/mL
same,minimal effective concentration,Neosartorya hiratsukae [25]; read-out: MEC,0.66 µg/mL
same,minimal effective concentration,[26]; read-out: MEC,0.51 µg/mL
same,minimal effective concentration,Aspergillus lentulus [27]; read-out: MEC,0.18 µg/mL
same,minimal effective concentration,[28]; read-out: MEC,0.12 µg/mL
